A word on the CC50: it is the concentration that lowers cell viability or growth by half. By EC50 is commonly meant the concentration needed to bring the measured effect to its halfway point.

Activity calls are given as the source filed them. The rule behind the calls is not given here.

Data on 8 molecules can be found in ChEMBL document CHEMBL4251706, “Elimination of HIV-1 Latently Infected Cells by Gnidimacrin and a Selective HDAC Inhibitor” (ACS Med Chem Lett, 2018).

Data set [1] is described as follows: Cytotoxicity against human U937 cells assessed as reduction in cell viability after 48 hrs by CellTiter-Glo luminescent cell viability assay. It is filed as cell-based, U-937. A digest of the protocol:
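U937 cells (HIV-1-negative parental line of U1) at 2x10^5 cells/ml exposed to a range of concentrations for 48 h at 37 °C. Viability read by CellTiter-Glo luminescence. CC50 ± SD derived from 3 independent experiments.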
On the technique in general: In ATP-based viability assays light output follows the ATP content of the culture.

In another data set the test system is PBMC. Briefly: Induction of IFNgamma1 production in human PBMC at 3 uM after 2 days by ELISA. The settings on record: 48 h. It is filed as cell-based. On the technique in general: An ELISA detects its analyte on a solid surface through an enzyme-linked reagent.
The nature of data set [2]: Cytotoxicity against human J-Lat (A2) cells assessed as effect on cell viability at 0.3 uM after 72 hrs by flow cytometric analysis. The data set is classed as cell-based. The procedure, abridged: (§1)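 J-Lat (A2) cells, 1x10^6 cells/well, incubated with the test agent at 37 °C for 72 h. GFP-expressing cells and percent viable cells measured by flow cytometry. Two independent experiments.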
On the technique in general: In flow cytometry, cells or beads pass a laser one at a time.

Data set [3] has as its system Human immunodeficiency virus 1. Briefly: Reactivation of latent HIV1 infected in human U1 cells assessed as increase in p24 production after 48 hrs by ELISA. The data set is classed as functional, organism-based.
The test system of data set [4] is Human immunodeficiency virus 1. The data set is described as follows: Reactivation of latent HIV1 infected in human U1 cells assessed as increase in p24 production after 48 hrs by ELISA relative to vorinostat. It is filed as functional. The procedure, abridged:
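U1 cells at 2x10^5 cells/ml incubated with a range of concentrations at 37 °C for 48 h. Supernatant p24 measured by HIV p24 ELISA. EC50 ± SD derived from 3 independent experiments.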

A short description of data set [5]: Cytotoxicity against human Jurkat cells assessed as reduction in cell viability after 72 hrs by CellTiter-Glo luminescent cell viability assay. It is filed as cell-based.
A short description of data set [6]: Selectivity index, ratio of CC50 for human U937 cells to EC50 for reactivation of latent HIV1 infected in human U1 cells.
Data set [7] has as its target Histone deacetylase 3/Nuclear receptor corepressor 2 (HDAC3/NCoR2) (Homo sapiens) (UniProt O15379+Q9Y618). Briefly: Inhibition of full length human C-terminal His-tagged HDAC3/N-terminal GST-tagged NCOR2 (395 to 489 residues) expressed in baculovirus infected Sf9 insect cells using substrate measured after 60 mins by colorimetric method.
For data set [8], the system named is Human immunodeficiency virus 1. Briefly: Reactivation of latent HIV1 infected in human J-Lat A2 cells assessed as increase in GFP positive cells at 0.5 nM after 72 hrs by flow cytometric analysis. It is filed as functional, organism-based. The procedure, abridged: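 J-Lat (A2) cells express GFP on latent HIV-1 activation; 1x10^6 cells/well incubated with LRA(s), alone or in pairs (HDAC inhibitor TPB 0.3 µM or TPyB 1.0 µM), at 37 °C for 72 h; GFP+ cell frequency by flow cytometry; two independent experiments, one-tailed t-test.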

Data set [9] can be described thus: Cytotoxicity against human J-Lat (A2) cells assessed as effect on cell viability at 0.5 nM after 72 hrs by flow cytometric analysis. It is filed as cell-based. Conditions: 0.0005 µM. A digest of the protocol: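 J-Lat (A2) cells, 1x10^6 cells/well, exposed to LRA(s) at 37 °C for 72 h; percent viable cells read by flow cytometry, two independent experiments.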

A short description of data set [10]: Cytotoxicity against human J-Lat (A2) cells assessed as effect on cell viability at 1 uM after 72 hrs by flow cytometric analysis. It is filed as cell-based. A digest of the protocol:
as §1

In data set [11] the test system is Human immunodeficiency virus 1. Briefly: Reactivation of latent HIV1 infected in human J-Lat A2 cells assessed as increase in GFP positive cells at 1 uM after 72 hrs by flow cytometric analysis. It is filed as functional, organism-based. The procedure, abridged:
as §1

Data set [12] concerns Human immunodeficiency virus 1. The data set is described as follows: Reactivation of latent HIV1 infected in human U1 cells/uninfected U937 cell mixture assessed as increase in p24 production at 0.57 uM supplemented with fresh medium containing compound every 3 days for 18 days and subsequent dosing at day 18 post dose measured on day 21 by ELISA.
For data set [13], the system named is Human immunodeficiency virus 1. The data set is described as follows: Reactivation of latent HIV1 infected in human U1 cells/uninfected U937 cell mixture assessed as reduction in proviral DNA level at 0.57 uM supplemented with fresh medium containing compound every 3 days for 18 days measured post last dose by PCR analysis. The data set is classed as functional, organism-based. The procedure, abridged:
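U1/U937 (1:4) cultures treated for 18 days with T20 present and refed with compound every 3 days. HIV-1 pol DNA (200 bp) amplified by PCR for 30 cycles, with B2M (779 bp, 25 cycles) as internal control. Products run on 2% agarose gels and densitometry expressed as the treated/DMSO ratio.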

Setting [14] is: Human immunodeficiency virus 1, U1, 48 h, read-out: EC50.
[15] abbreviates: U937 cells (CC50) and latent HIV-1 infected U1 cells (EC50).

Turning to `CC(=O)Nc1ccc(C(=O)Nc2cc(-c3cccs3)ccc2N)cc1`, the CC50 at 48 h in data set [1] is 14000 nM. The Activity result (in the data set with PBMC; in data set [2]) was “Non-Toxic” each time. Also, the EC50 in data set [3] (setting [14]) is 930 nM. In addition, the “fold change (FC)” value in data set [4] stood at 1.4. For the same molecule, in data set [5], the CC50 at 72 h came to 12600 nM.

On to `Nc1ccc(F)cc1NC(=O)c1ccc(CNC(=O)/C=C/c2cccnc2)cc1`, for which the CC50 at 48 h in data set [1] was 5000 nM. The selectivity ratio in data set [6] (setting [15]) was determined as 3.6. In addition, the EC50 in data set [3] (setting [14]) amounted to 1400 nM. Moreover, the “fold change (FC)” value in data set [4] is 1.5.

In the case of `O=C(CCCCCCC(=O)Nc1ccccc1)NO` [VORINOSTAT], the CC50 at 48 h in data set [1] was 780 nM.

`Nc1ccccc1NC(=O)c1ccc(-c2cn(CCc3ccsc3)nn2)cc1`: the CC50 at 48 h in [1] came out at 830 nM. In addition, the selectivity ratio in data set [6] is 1.4. In data set [7], the inhibition result is “Active”. The EC50 in [3] (setting [14]) is 600 nM. The “fold change (FC)” value in data set [4] amounted to 0.12.

Turning to `C/C=C(/C)C(=O)O[C@H]1C(C)=C[C@]23C(=O)[C@@H](C=C(CO)[C@@H](O)[C@]12O)[C@H]1[C@@H](C[C@H]3C)C1(C)C` [INGENOL MEBUTATE], the CC50 at 48 h in [1] is > 200 nM. Besides, the selectivity ratio in data set [6] (setting [15]) was > 42. Besides, in data set [8], the outcome was Active. Besides, the Activity entry in data set [9] is given as “Non-Toxic”. Moreover, in data set [3] (setting [14]), the concentration giving a half-maximal response (EC50) is 4.8 nM. Also, the “fold change (FC)” value in data set [4] was determined as 9.7.

`Nc1cc(F)ccc1NC(=O)/C=C/c1cnn(C/C=C/c2ccccc2)c1`: in data set [7], the inhibition entry is “Active”. Moreover, the EC50 result in data set [3] (u1) was “Not Active”. Moreover, the “fold change (FC)” value in data set [4] was determined as 0.

As to `C/C=C1\NC(=O)[C@H]2CSSCC/C=C/[C@H](CC(=O)N[C@H](C(C)C)C(=O)N2)OC(=O)[C@H](C(C)C)NC1=O` [ROMIDEPSIN], the CC50 at 48 h in data set [1] worked out at 0.73 nM. Moreover, the selectivity ratio in data set [6] (setting [15]) was determined as 0.66.

Regarding `CC(=O)Nc1ccc(C(=O)Nc2nc(-c3cccs3)ccc2N)cc1`, in data set [1], the CC50 at 48 h came to 47300 nM. Moreover, the Activity result in data set [10] is “Non-Toxic”. In [6] (setting [15]), the selectivity ratio stood at 8.2. Moreover, the result in [11], in data set [12] and in data set [13] was Active. Also, in data set [3] (setting [14]), the EC50 came to 5700 nM. Besides, the “fold change (FC)” value in data set [4] was found to be 1.3. Moreover, the CC50 at 72 h in data set [5] was 44300 nM.
